Data taken from article PMC8576641 (The Journal of organic chemistry, 2021).
Marks after values point to notes of the source that are not given here. No end group written: not given here.

Experiments:
[1] = 298 K; average of HN CSD values at T(L3), K(S+1) and G(L4) ΔδHα/α', K1R-HP7 as fully-folded state; cited from earlier work
[2] = CD thermal denaturation; format: physicochemical; settings: for β-Strap %-fold χF at 291K: local β-strap folding at 291 K (18 °C) from best-fitted melting curves of [θ(T)]228, phosphate buffer 15 mM, pH 6.5; for T·ΔΔSF°: entropic difference between pairs as printed: 2b/2a, 3d/3e; for ΔCpF°: heat capacity of folding; for ΔGF*: free energy at temperature T* of maximal stability, from thermostability curves; for χF / % fold (NMR and CD collectively): 291 K, NMR and CD data together; for % folded below 50 °C: plateau of thermal stability from 0 to ~50 °C, dynamic equilibrium of stable conformational states
[3] = Loop %-folding by 1H NMR from glycine Hα/α' splitting; format: physicochemical; settings: 291 K; ΔδHα/α'G(L4) model with 0.33 ppm as fully-folded state (model of ref 27)
In short: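 Peptide samples at 3–10 mM for 1H NMR, TOCSY (80 ms mixing), NOESY (200 ms mixing) and 1H–13C HSQC. Samples for 1H–15N HSQC and HMBC were at 10–20 mM, with some constructs at 10–70 mM. Chemical shift deviations are experimental δH minus calculated random-coil δH. Random-coil values were checked against random-coil reference peptides (Δ|CSD| ≤ 0.20 ppm).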

[4] = Kinetic solubility in phosphate buffer; format: physicochemical; settings: phosphate buffer (PB, 50 mM), pH 7.4

Row | Substance | β-Strap %-fold χF at 291K [2] [%] | Loop %-fold χF (value in parentheses) [3] [%] | solubility [4] [mM] | other results
1 | Ac-NPATGK-NH2 [Loop] | – | – | – | Loop %-fold χF [1]: 6 ± 7%^d
2 | Ac-WTFNPATGKFKWTG-NH2 [1c] | 63 ± 4 | 151 | 22.3 | –
3 | Ac-W-NPATGK-W-NH2 [Tr-HP7] | – | – | – | Loop %-fold χF [1]: 49 ± 1%^d
4 | RWVWGGGGKKGGGGWVWE [3d] | 88 ± 1 | – | 5.8 | T·ΔΔSF° [2]: -3.53 kcal/mol
5 | RWNPATGKWE [3c] | 84 ± 11 | 139 | 39.5 | ΔCpF° ([2]; two-state model from CD melts): −106 cal·mol^−1·deg^−1
6 | RWVWRDYRGDMGFDWVWE [3f] | 82 ± 1 | – | 8.2 | ΔGF* [2]: -3.18 kcal/mol
7 | Ac-WVWGPGTGKWVW-NH2 [2b] | 56 ± 1 | 9 | 0.8 | T·ΔΔSF° [2]: 3.25 kcal/mol
8 | RWVWNPATGKWVWE [3a] | 89 ± 14 | 154 | 27.1 | χF / % fold (NMR and CD collectively) [2]: 89–93%; ΔCpF° ([2]; two-state model from CD melts): −53 cal·mol^−1·deg^−1; % folded below 50 °C [2]: > 80%
9 | RWVWRDYRFDMGFDWVWE [3e] | 55 ± 1 | – | 0.6 | –
10 | Ac-WVWNPATGKWVW-NH2 [2a] | 99 ± 1 | 154 | 1.2 | χF / % fold (NMR and CD collectively) [2]: > 90%; ΔGF° ([2]; folding free energy at 298 K, two-state model from CD melts): -2.36 kcal/mol; ΔGF* [2]: -2.50 kcal/mol; % folded below 50 °C [2]: > 80%
11 | KTW-NPATGK-WTE [HP7] | – | – | – | Loop %-fold χF [1]: 89 ± 1%^d
12 | RWHWNPATGKWVWE [3b] | 95 ± 2 | 167 | 56.3 | ΔGF* [2]: -1.84 kcal/mol; ΔCpF° ([2]; two-state model from CD melts): −158 ± 3 cal·mol^−1·deg^−1; % folded below 50 °C [2]: > 80%
13 | Ac-WNPATGKWTG-NH2 [1a] | 28 ± 1 | 70 | 2.9 | –
14 | Ac-WDDATKTWTG-NH2 [1b] | 54 ± 7 | – | 35.3 | –
